One data set relates to B16-F10. In words: (§1) Antiproliferative activity against mouse B16F10 cells assessed as cell viability after 72 hrs by MTT assay. The class given is functional, cell-based. An outline of the steps:
(§2)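 Cells cultured 72 h with compound; MTT conversion to formazan read by spectrophotometry as a measure of metabolically active cells. IC50 is the concentration that reduces growth by 50% relative to control optical density. Six replicates per condition; one or two independent sextuplicate experiments.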

For a further data set, the system named is SK-MEL-28. As to the kind of experiment: Antiproliferative activity against human SK-MEL-28 cells assessed as cell viability after 72 hrs by MTT assay. The class given is functional, cell-based. Particulars: for IC50: SK-MEL-28, 72 h. A digest of the protocol: as §2
On the technique in general: Formazan colour is commonly taken as a measure of viable cells.

In data set [1] the test system is Hs 683. As to the kind of experiment: (§3) Antiproliferative activity against human Hs683 cells assessed as cell viability after 72 hrs by MTT assay. The class given is functional, cell-based. An outline of the steps:
as §2

The next data set has as its system U-373MG ATCC. As to the kind of experiment: (§4) Antiproliferative activity against human U373 cells assessed as cell viability after 72 hrs by MTT assay. The class given is functional, cell-based. A digest of the protocol: as §2
A further data set relates to MCF7. As to the kind of experiment: Antiproliferative activity against human MCF7 cells assessed as cell viability after 72 hrs by MTT assay. In kind it is functional, cell-based. Particulars: for IC50: MCF7, 72 h. An outline of the steps: as §2
A further data set relates to A549. In words: Antiproliferative activity against human A549 cells assessed as cell viability after 72 hrs by MTT assay. In kind it is functional, cell-based. Particulars: for IC50: A549, 72 h. An outline of the steps: as §2
A short description of data set [2]: as §1. In kind it is functional, cell-based. The settings on record: B16-F10, 72 h. A digest of the protocol:
as §2

Data set [3] in a line: as §3. In kind it is functional, cell-based. The settings on record: Hs 683, 72 h. An outline of the steps:
as §2

Data set [4] is described as follows: as §4. In kind it is functional, cell-based, U-373MG ATCC. Particulars: U373 MG. A digest of the protocol: as §2
For data set [5], the system named is Hs 683. As to the kind of experiment: Cytotoxicity against human Hs683 cells assessed as morphological changes at 50 uM after 48 hrs by phase contrast microscopic analysis. In kind it is functional, cell-based. A digest of the protocol:
(§5)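 Phase-contrast microscopy of Hs683 glioma cells treated at 1 versus 50 μM, judging cytostatic versus cytotoxic morphology.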

Data set [6] is described as follows: Stability in human Hs683 cells assessed as photosensitivity at 1 to 40 uM by quantitative video microscopic analysis. In kind it is ADME, cell-based. Particulars: hs 683, 40 µM.
Data set [7] in a line: Antiproliferative activity against human Hs683 cells assessed as growth inhibition at 1 uM after 72 hrs by quantitative video microscopic analysis relative to control. The settings on record: Hs 683, 72 h, read-out: GI. The class given is functional. A digest of the protocol: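 Hs683 cells filmed by computer-assisted phase-contrast microscopy at 1 μM and 40 μM versus control. Global growth is the cell count on the last image divided by that on the first, taken at 24, 48 and 72 h. The GGR index is treated global growth divided by control global growth. Run once in duplicate; mean ± SEM.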

Data set [8] in a line: Stability in human Hs683 cells assessed as photoactivity at 1 to 40 uM by quantitative video microscopic analysis. Particulars: hs 683, 40 µM. The class given is ADME, cell-based.
In data set [9] the test system is Hs 683. In words: Cytostatic activity against human Hs683 cells assessed as morphological changes at 1 uM after 48 hrs by phase contrast microscopic analysis. In kind it is functional, cell-based. A digest of the protocol: as §5

Active and inactive are the calls of the source. No cut-off for these calls is given here.

Take `C=C1CC[C@H]2[C@]3(C)C[C@@H](C=C(C)C)O[C@H]3CC[C@]2(C)[C@@H]1Cc1c(O)c(C)c(C)oc1=O`: the outcome with B16-F10, with SK-MEL-28, in the data set on Hs 683 [1], with U-373MG ATCC, with MCF7 and with A549 was inactive.
The IC50 is the concentration at which inhibition is half-maximal. For the molecule `C=C1CC[C@@H]2[C@](C)(CC[C@H]3O[C@H](C=C(C)C)C[C@@]23C)[C@@H]1Cc1c(OC)c(C)c(C)oc1=O`, the IC50 in data set [2] was found to be 1 µM; in the data set with SK-MEL-28 it was 48 µM; in data set [3], 0.4 µM; in the data set with MCF7 it was 38 µM; with A549 it was 16 µM.
As for `C=C1CC[C@H]2[C@](C)(CCC=C(C)C)[C@H](O)CC[C@]2(C)[C@@H]1Cc1c(O)c(C)c(C)oc1=O`, the IC50 in data set [2] amounted to 3 µM; in the data set on SK-MEL-28 it was 88 µM; in [3], 2 µM; in data set [4], 84 µM; with MCF7, 2 µM; in the data set on A549, 29 µM.
As for `C=C1CC[C@@H]2[C@](C)(CC[C@H]3O[C@H](C=C(C)C)C[C@@]23C)[C@@H]1Cc1c(OC(C)=O)c(C)c(C)oc1=O`, the IC50 in data set [2] came to 2 µM; with SK-MEL-28, 84 µM; in data set [3] it was 1 µM; in the data set with MCF7 it was 41 µM; in the data set with A549, 47 µM.
The like results for `C=C1CC[C@@H]2[C@](C)(CC[C@H]3CO[C@H](C=C(C)C)C[C@]32C)[C@@H]1Cc1c(O)c(C)c(C)oc1=O` were, in that order, 25 µM, 51 µM, 49 µM, 24 µM and 35 µM.
Turning to `C=C1CC[C@@H]2[C@](C)(CC[C@H](O)[C@@]2(C)CCC=C(C)C)[C@@H]1Cc1c(O)c(C)c(C)oc1=O`, the result with B16-F10, in the data set on SK-MEL-28, with Hs 683 [1], with U-373MG ATCC, in the data set with MCF7 and with A549 was inactive.
In the case of `C=C1CC[C@@H]2[C@](C)(CC[C@H]3O[C@H](C=C(C)C)C[C@@]23C)[C@@H]1Cc1c(O)c(C)c(C)oc1=O`, the half-maximal inhibitory concentration (IC50) came to 1 µM in data set [2]; 73 µM with SK-MEL-28; 1 µM in [3]; 63 µM in [4]; 19 µM in the data set on MCF7; 33 µM in the data set on A549. Moreover, the result in the data set on Hs 683 [5] and in the data set with Hs 683 [9] was Active. Besides, the Stability result in data set [6] and in [8] was “Stable” each time. Also, the inhibition of growth at 1 µM in [7] was 50%.

The values above are taken from ChEMBL document CHEMBL3784950, “Higginsianins A and B, Two Diterpenoid α-Pyrones Produced by Colletotrichum higginsianum, with in Vitro Cytostatic Activity” (J Nat Prod, 2016).
